In ChEMBL document CHEMBL5096209, “Structure-Activity Studies of 3,9-Diazaspiro[5.5]undecane-Based γ-Aminobutyric Acid Type A Receptor Antagonists with Immunomodulatory Effect” (J Med Chem, 2021):
Calls of active or inactive are those of the source. No cut-off for these calls is given here.

Tests used:
[1] = biological target: Gamma-aminobutyric acid receptor subunit alpha-4/beta-1/delta (Homo sapiens, UniProt O14764+P18505+P48169); experiment: Antagonist activity at recombinant human alpha4beta1delta GABAA receptor expressed in HEK293 Flp-In cells by FMP assay; assay type: cell-based, Flp-In-293
How it was run: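 HEK293 Flp-In cells stably expressing human δ subunit, transiently transfected with human α and β subunits (1:1) to form αβδ receptors. Read-out is the FLIPR membrane potential dye ΔRFU, baseline to peak/plateau, with GABA EC80 as agonist. Four-parameter fit of concentration–inhibition curves gives IC50, from at least three independent experiments.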

[2] = tested on: GABAA receptor α4β2δ (human); experiment: Antagonist activity at recombinant human alpha4beta2delta GABAA receptor expressed in HEK293 Flp-In cells by FMP assay
Homo sapiens = species on record: Homo sapiens; experiment: Binding affinity to GABA receptor (unknown origin) assessed as equilibrium binding constant by schild plot analysis; details: filed as antagonist
[3] = Efflux ratio of apparent permeability across basolateral to apical side over apical to basolateral side in MDCK; assay type: ADME, cell-based, Canis lupus familiaris; details: dog
How it was run: (§1)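 MDR1-transfected MDCK monolayers, 0.5 μM test compound added apically or basally. Bidirectional apparent permeability measured in triplicate. Efflux ratio is B→A permeability divided by A→B permeability.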

[4] = Induction of cell proliferation of human CD8-positive T cells at 50 uM measured after 96 hrs in presence of alprazolam by flow cytometry analysis relative to control; assay type: functional
How it was run: (§2)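 Human PBMC from leukocyte cones were CFSE-stained (5 μM) and held at high density overnight. They were then stimulated with soluble anti-CD3 OKT3 (100 pg/mL) plus alprazolam 33 μM, with test compound at 50 μM, for 96 h. CD4+/CD8+ proliferation was measured by CFSE dilution on flow cytometry, at least six independent experiments.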

[5] = Apparent permeability of compound across basolateral to apical side in MDCK cells; assay type: ADME, cell-based, Canis lupus familiaris; details: dog; how it was run: as §1
[6] = tested on: CD4-positive T cell (mouse); experiment: Induction of cell proliferation of mouse CD4+ve Th cells at 50 uM measured after 48 hrs in presence of alprazolam by flow cytometry analysis relative to control
CD4+ve Th = experiment: Induction of cell proliferation of human CD4+ve Th cells at 50 uM measured after 96 hrs in presence of alprazolam by flow cytometry analysis relative to control; assay type: functional; how it was run: as §2
[7] = Receptor occupancy at human GABA receptor
[8] = Apparent permeability of compound across apical to basolateral side in MDCK cells; assay type: ADME, cell-based, Canis lupus familiaris; details: dog; how it was run: as §1
CD8-positive T cell = experiment: Induction of cell proliferation of mouse CD8-positive T cells at 50 uM measured after 48 hrs in presence of alprazolam by flow cytometry analysis relative to control; assay type: functional, cell-based
How it was run: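 Splenocytes from female BALB/c mice were CFSE-stained (5 μM) and stimulated with soluble anti-CD3 145.2C11 (33 ng/mL) plus alprazolam 100 μM, with test compound at 50 μM, for 48 h. CD4+/CD8+ proliferation was measured by CFSE dilution on flow cytometry, at least six independent experiments.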

[9] = Homo sapiens, Flp-In-293, read-out: pIC50 (converted)

Chain of Gamma-aminobutyric acid receptor subunit alpha-4/beta-1/delta (P48169 whole entry): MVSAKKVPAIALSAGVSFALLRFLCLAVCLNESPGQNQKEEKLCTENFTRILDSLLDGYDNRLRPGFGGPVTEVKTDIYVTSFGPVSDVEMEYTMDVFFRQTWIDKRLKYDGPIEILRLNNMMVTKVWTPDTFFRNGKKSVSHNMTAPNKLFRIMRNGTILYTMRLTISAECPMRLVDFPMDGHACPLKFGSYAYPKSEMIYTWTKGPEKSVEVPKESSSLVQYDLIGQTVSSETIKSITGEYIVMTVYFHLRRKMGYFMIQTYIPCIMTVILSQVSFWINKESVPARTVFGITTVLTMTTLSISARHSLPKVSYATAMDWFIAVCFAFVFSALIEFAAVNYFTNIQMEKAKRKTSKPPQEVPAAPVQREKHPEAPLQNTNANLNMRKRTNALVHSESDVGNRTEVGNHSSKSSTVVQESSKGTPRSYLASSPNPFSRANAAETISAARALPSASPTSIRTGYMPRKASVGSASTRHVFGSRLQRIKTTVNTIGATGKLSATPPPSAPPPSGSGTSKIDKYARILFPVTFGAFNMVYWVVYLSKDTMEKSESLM
Chain of Gamma-aminobutyric acid receptor subunit alpha-4/beta-1/delta (O14764 whole entry): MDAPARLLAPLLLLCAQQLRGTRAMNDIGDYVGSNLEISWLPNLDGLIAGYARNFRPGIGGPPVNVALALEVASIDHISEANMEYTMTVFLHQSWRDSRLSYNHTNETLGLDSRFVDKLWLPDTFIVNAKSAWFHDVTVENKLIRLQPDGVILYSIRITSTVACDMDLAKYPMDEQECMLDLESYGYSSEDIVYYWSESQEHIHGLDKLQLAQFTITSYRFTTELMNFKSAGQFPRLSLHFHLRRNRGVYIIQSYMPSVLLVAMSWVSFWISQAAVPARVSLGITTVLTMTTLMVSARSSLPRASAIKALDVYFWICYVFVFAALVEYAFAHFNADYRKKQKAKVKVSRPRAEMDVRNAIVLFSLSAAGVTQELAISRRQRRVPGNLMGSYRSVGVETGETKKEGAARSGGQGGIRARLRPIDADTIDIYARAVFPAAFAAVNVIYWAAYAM
Chain of Gamma-aminobutyric acid receptor subunit alpha-4/beta-1/delta (P18505 whole entry): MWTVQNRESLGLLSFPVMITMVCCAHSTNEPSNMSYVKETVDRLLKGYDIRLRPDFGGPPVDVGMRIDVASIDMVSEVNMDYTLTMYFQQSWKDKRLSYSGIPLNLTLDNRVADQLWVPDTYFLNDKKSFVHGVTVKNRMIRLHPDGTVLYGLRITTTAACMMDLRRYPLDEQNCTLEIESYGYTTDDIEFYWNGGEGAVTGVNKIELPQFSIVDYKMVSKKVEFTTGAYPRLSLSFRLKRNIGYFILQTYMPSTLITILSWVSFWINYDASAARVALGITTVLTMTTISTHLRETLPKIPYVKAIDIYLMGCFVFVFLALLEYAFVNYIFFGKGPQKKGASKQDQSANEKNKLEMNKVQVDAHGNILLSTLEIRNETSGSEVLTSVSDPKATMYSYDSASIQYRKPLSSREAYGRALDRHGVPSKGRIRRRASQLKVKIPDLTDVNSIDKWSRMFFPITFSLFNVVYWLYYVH

SMILES	IC50 [1]	IC50 ([1]; read-out: pIC50 (converted))	IC50 [2, 9]	IC50 ([2]; flp-in-293)	Kb (Homo sapiens)	efflux ratio [3]	Activity [4]	Papp B→A [5]	Activity [6]	Activity (CD4+ve Th)	pIC50 [7]	Papp A→B [8]	Activity (CD8-positive T cell)
O=C(Nc1cccc(C(=O)N2CCC3(CCNCC3)CC2)c1)c1cccs1	0.088 µM	0.0871 µM	0.0676 µM	0.068 µM	0.0069 µM	–	–	–	–	–	–	–	–
Cc1cccc(C(=O)N2CCC3(CCNCC3)CC2)c1	–	–	–	–	–	11.5	20%	15 ×10⁻⁶ cm/s	Active	20%	7.152	1.3 ×10⁻⁶ cm/s	Active
CC(=O)Nc1cccc(C(=O)N2CCC3(CCNCC3)CC2)c1	1.03 µM	1.02 µM	0.363 µM	0.36 µM	–	–	–	–	–	–	–	–	–
